Lipid droplet: inhibitors of hepatocyte lipid droplet formation, primary screen, imaging, high-throughput imaging, BODIPY stain; AML12 mouse hepatocytes, oleate lipid droplets; inhibition, % at 6.5 µM; hit rate 0.4% among 240,000; AID 1656, 2009;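 active means lipid droplet intensity inhibited by at least 50%, with more than 500 cells counted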
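Assay system: AML12 hepatocytes (mouse); Probe or stimulus: oleic acid at 100 µM to induce lipid droplet formation; Dosing: compound at 6.5 µM only; Schedule: compound with oleate, overnight; Detection: fluorescence imaging, 20x objective, two fields per well; Measure: % inhibition of lipid droplet signal.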
HSF1 activator: HSF-1 activators, primary screen, NIH3T3-HGL cells, MG132 stress, luminescence, single point; NIH3T3-HGL HSF-1 luciferase reporter, 8 h; 100% = twice DMSO control signal; activation, % at 9 µM; hit rate 1.7% among 300,000;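 active means mean replicate activation of at least 50% with a set share of replicates each reaching 50%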
HSP90 refold inh: HSP90 inhibitors, primary screen, cell lysate, luminescence | AID 1789, 2009 | hit rate 0.91% among 290,000 | Heat shock protein HSP 90 (rabbit reticulocyte lysate; luciferase refolding) | Rabbit reticulocyte lysate, luciferase refolding luminescence, 3 h | inhibition, % at 5.6 µM;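 active means inhibition above the screen-wide mean plus 3 SD, computed separately per campaign, cut at about 16% in these data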;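 further: inhibitors lower the luminescence because luciferase stays unfolded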
HSF1 inh: HSF1 inhibitors in luciferase reporter cells, primary screen, cell-based, NIH3T3, luminescence; NIH3T3-HGL HSE-luciferase, MG132-induced, luminescence 8 h; stronger effect = lower value; activity change, negative = inhibition, % at 7.5 µM (by protocol); hit rate 0.77% among 300,000; AID 2098, 2009;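 active means more than half of replicate wells show activity change below -50%, luminescence cut by over half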;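 further: luciferase reports HSF-1 transcriptional activity via heat shock element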
NS3 helicase inh: inhibitors of HCV NS3 helicase, primary screen, biochemical, Cy5 molecular beacon fluorescence; hit rate 0.56% among 290,000; NS3 helicase DNA unwinding; Hepatitis C virus NS3 helicase; AID 1800, 2009; inhibition, % at 10.9 µM;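 active means inhibition above the mean of all tested compounds plus 3 SD, set per campaign, cut at about 35% in these data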
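System: NS3 helicase fragment of HCV / Schedule: 1 h at 25 °C / Control set: DMSO alone as 0% and 110 µM thioflavine S as 100% / Reagent: Cy5/quencher beacon DNA duplex and ATP to start / Technique: Cy5 fluorescence / Replication: singlicate / Evaluation: % inhibition of end-to-start signal ratio versus controls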
Large screens that a line does not name were inactive. Hits are enriched below; roughly 3.8% of the tested compounds scored in any of these assays.

C/C(=N\NC(=O)C(=O)Nc1cc(C)ccc1C)c1ccncc1	none
COc1cccc(/C=C/c2ccc3cccc(O)c3n2)c1OC	none (no result: Lipid droplet)
Cc1ccc(CNn2cn[nH]c2=S)cc1	none (no result: Lipid droplet, HSP90 refold inh, NS3 helicase inh)
CC1(C)CN2C(=O)c3ccccc3C2(C)S1 (stereo not drawn)	none
CN=c1scc(-c2ccccc2F)n1/N=C(\C)c1cccnc1	HSF1 activator 77.9
O=C(O)CC12CC3CC(C1)CC(n1ncc(N4CCC5(CC4)OCCO5)c(Cl)c1=O)(C3)C2	none
CC(C)Cc1nc2c(nnn2Cc2ccccc2F)c(=O)[nH]1	none
COC(CNC(=O)C1CCCN1C(=O)OCc1ccccc1)OC (stereo not drawn)	none
O=c1c2ccccc2nc(SCc2cn3ccsc3n2)n1-c1ccccc1F	none
COc1ccc(S(=O)(=O)N2CCC(C(=O)NCc3cccs3)CC2)cc1	none
CC(CN1CCCC1)OC(=O)c1ccc(Cl)cc1 (stereo not drawn)	none
CN(CC(=O)Nc1ccccc1N1CCCC1)S(=O)(=O)c1ccc(F)cc1	none (no result: Lipid droplet, HSP90 refold inh, NS3 helicase inh)
O=C(N/N=C/CCc1ccccc1)c1ccccc1	HSF1 activator 76 (no result: Lipid droplet)
O=C(NC(=S)NNC(=O)c1ccco1)c1ccc(Br)cc1	none
COc1ccccc1NC(=S)N(Cc1ccco1)Cc1cc2cccc(C)c2[nH]c1=O	HSF1 activator 119
COc1ccc(/C=N/N=C2/SCC(=O)N2Cc2ccccc2)cc1	HSF1 activator 66
O=C1N/C(=N\S(=O)(=O)Cc2ccccc2)S/C1=C/c1cc([N+](=O)[O-])ccc1O	none
COc1cccc(Sc2ccccc2/C=N/NC(N)=O)c1	HSF1 activator 57
O=C(CSc1ccc(Cl)cc1)Nc1cccc(NC(=O)c2ccco2)c1	none (no result: Lipid droplet)
O=C(Nc1cccc(O)c1)c1cccc(S(=O)(=O)N2CCCC2)c1	none
Cc1ccc(-n2[nH]c(C)c(C=NC34CN5CN(CN(C5)C3)C4)c2=O)cc1C	none
CC(=O)C1=C(c2ccccc2)N(C(C)=O)n2c(C)nnc2S1	none
O=[N+]([O-])c1c(Nc2ccccc2O)ccc2nonc12	none
O=S(=O)(/C(=C/c1ccc(C(F)(F)F)cc1)c1nc2ccccc2[nH]1)c1ccccc1	HSF1 activator 180
CC(Sc1nnc2c(n1)[nH]c1ccccc12)C(=O)NC1CCCCC1 (stereo not drawn)	none
CC(CC(=O)N1CCN(S(=O)(=O)c2ccc(Cl)cc2)CC1)n1cncn1 (stereo not drawn)	none
COC(=O)[C@@H]1C[C@]2(OC(=O)c3ccccc3)C=CC(=O)C[C@@H]2N1C(=O)OCc1ccccc1	HSF1 activator 73
COc1ccc(-c2cc(C(=O)N3CCCCCC3)c3ccccc3n2)c(OC)c1	HSF1 activator 79
Cc1nc(C)c(-c2ccc(SCc3ccc([N+](=O)[O-])cc3)nn2)s1	HSF1 activator 52.3
COc1ccc(C(=O)CC(SCC(NC(C)=O)C(=O)O)c2ccc(Cl)cc2)cc1OC (stereo not drawn)	none
CC(NC(=O)c1ccccc1F)C1CC1 (stereo not drawn)	none
Cc1cccc(NC(=O)CSc2cccc3cccnc23)c1	none
COc1ccc(CN2CCNC(=O)C2CC(=O)O)cc1OC (stereo not drawn)	none
Cc1ccc(S(=O)(=O)N2CCCCC2)cc1NC(=O)c1ccc2c(c1)OCO2	HSF1 activator 69
Cc1cc(C)c(C(=O)COC(=O)Cn2c(C)csc2=O)cc1C	none
CCC(=O)Nc1ccc(Cl)c(-c2nc3ncccc3o2)c1	none
O=C(N/N=C/c1ccccc1)c1ccco1	none
O=C(NCCN1Cc2ccccc2C1=O)c1cccs1	HSF1 activator 61.5
COc1ccc(C2=NCCn3nc4cc([N+](=O)[O-])ccc4c32)cc1	HSF1 inh -66.0 (no result: Lipid droplet, HSP90 refold inh, NS3 helicase inh)
Cn1c(=O)c(=O)n(C)c2cc(S(=O)(=O)Nc3ccc4c(c3)OCCO4)ccc21	HSF1 inh -60
COc1ccc(NC(=O)CSc2nc(N)c3cc4c(nc3n2)CCCC4)cc1	HSF1 activator 58
Fc1cccc(C2NN=C(c3ccccc3)S2)c1 (stereo not drawn)	HSF1 activator 61
Cc1c(C(=O)Nc2ccccc2)csc1-c1ccccc1	HSF1 activator 60.6
Cc1nc([N+](=O)[O-])c(Br)n1CC(=O)c1ccc2ccccc2c1	HSF1 activator 159, HSP90 refold inh 17
CCCCCN1C=CC(=C2C(=O)c3ccccc3C2=O)C=C1	HSP90 refold inh 79.6, HSF1 inh -81.3
C/C(CC(=O)Nc1ccc(N(C)C)cc1)=N\NC(=O)c1ccc(Cl)cc1	HSF1 activator 83.2
CN(C)CCCN(C(=O)c1ccc([N+](=O)[O-])o1)c1nc2cc3c(cc2s1)OCO3	none
Cc1cc(C)cc(C(=O)NN2CCN(C)CC2)c1	none
CCOc1ccc(S(=O)(=O)NCCC(=O)OC(C)C(=O)N2CCc3ccccc32)cc1 (stereo not drawn)	HSF1 activator 56 (no result: Lipid droplet)
Cc1nn(CC(=O)Nc2ccc3c(c2)nc(CCN2CCCCC2)n3C)c(=O)c2ccccc12	HSF1 activator 53
O=C(O)Cn1c(SCCOc2ccc(Cl)cc2)nc2ccccc21	HSF1 activator 63.1
CC(C)Cc1nnc(NC(=O)CN2C(=O)c3ccccc3C2=O)s1	none
O=c1c(Cl)c(Nc2cccc(Cl)c2)cnn1-c1nc2ccccc2s1	HSP90 refold inh 16
Cc1nc([N+](=O)[O-])c(Br)n1CC(=O)c1ccc(Br)cc1	HSF1 activator 123
O=C(NCC1CCCO1)C(Cc1ccccc1)N1C(=O)C2C3C=CC(C4CC34)C2C1=O (stereo not drawn)	none
N#Cc1ccc(NCC(=O)Nc2ccc3c(c2)OCCO3)cc1	none
CCc1ccc(/C=C\C(=O)N2CCCC2)cc1	none (no result: Lipid droplet, HSP90 refold inh, NS3 helicase inh)
C/C(CC(=O)Nc1ccc2ccccc2c1)=N\NC(=O)c1cnccn1	HSF1 activator 73.8
NC(=O)CCC(C(=O)O)N1C(=O)c2ccc(O)cc2C1=O (stereo not drawn)	HSF1 inh -54
Cc1ccc(C(=O)COC(=O)c2ccc(O)cc2)cc1	HSF1 activator 122.3
CCN(CC)C(=S)SCC(=O)c1ccc(F)cc1	HSF1 activator 65.9 (no result: Lipid droplet)
CCCS/C(N)=N/N=C/c1ccccc1O	HSF1 activator 55.8
Cc1cccc(-c2cc3nc(C)cc(C)n3n2)c1	HSF1 activator 60
COc1ccc(N(C(=O)c2ccco2)C(C(=O)NC2CCCC2)c2cccs2)cc1OC (stereo not drawn)	none
COc1cccc(C(=O)/C(C#N)=N/Nc2cccc(-c3ccnc(C)n3)c2)c1	none
Cc1ccc(C(=O)Nc2ccc(N3CCN(S(C)(=O)=O)CC3)cc2)cc1C	none
